Results from article PMC4334733 (International journal of toxicology, 2015).
Values joined by “and” are separate entries in the source; they are usually repeats but may differ in a detail not shown here. Equal entries are not always repeated. “Also recorded” adds a separate entry of the source. Structures can show the parent of a compound that is named as a salt. One block for each molecule: values may come before it.

Columns and labels:
Female BALB/c mice = assay: 13-week daily oral toxicity study of TDF; assay type: in vivo, mouse; details: for Clinical Chemistry, Day 29 and Day 92: CHO cholesterol, TRI triglycerides
[1] = assay type: in vivo, mouse
In short: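 Female BALB/c mice were gavaged daily (10 ml/kg) at 50, 500 or 1000 mg/kg; the vehicle was 50 mM trisodium citrate dihydrate. Tenofovir was quantified against 2.5–2000 ng/ml plasma standards using peak area ratio to indinavir and 1/y-weighted linear regression. Noncompartmental Cmax, Tmax and AUClast were derived.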

kidney gene expression = assay: Toxicogenomics: microarray gene expression analysis of kidney; assay type: in vivo, mouse
liver gene expression = assay: Toxicogenomics: microarray gene expression analysis of liver; assay type: in vivo, mouse; details: 1000 mg/kg TDF for 91 days vs vehicle
In short: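 Female BALB/c mice received 1000 mg/kg by daily oral gavage for 91 days, or vehicle (50 mM trisodium citrate dihydrate), n=7 per group. They were killed on Day 92, 24 hr after the last dose. Total RNA from a 20–50 mg left liver lobe section was hybridized to Mouse Gene 1.0 ST arrays. Fold change versus vehicle was tested by t-test with Benjamini-Hochberg correction.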

Wistar rats = details: 600 mg/kg TDF for 5 weeks; cited from earlier work
rats = details: oral 100 mg/kg TDF for 8 weeks; cited from earlier work
[2] = kidney, 1000 mg/kg TDF for 91 days vs vehicle, regulation Down, p<0.05, N=7
[3] = kidney, 1000 mg/kg TDF for 91 days vs vehicle, regulation Up, p<0.05, N=7

Mouse AUC plasma level of tenofovir relative to healthy volunteers ([1]; after 1000 mg/kg dose, human value ref 29): approximately eight
Accumulation between dosing Days 1 and 91 (Cmax or AUC) ([1]; plasma tenofovir, oral TDF 50-1000 mg/kg daily): no evidence of accumulation
Structure (SMILES): C[C@H](Cn1cnc2c(N)ncnc21)OCP(=O)(O)O [Tenofovir]
Liver cytomegaly (Female BALB/c mice; 50 or 500 mg/kg/day): not present

Structure (SMILES): CC(C)OC(=O)OCOP(=O)(CO[C@H](C)Cn1cnc2c(N)ncnc21)OCOC(=O)OC(C)C [TDF, Tenofovir disoproxil fumarate]
Fold change of gene expression in the kidney (all changes) (kidney gene expression; 1000 mg/kg TDF vs vehicle, Day 92): less than 2 fold
Fold Change, Cyp4b1 (kidney gene expression; [2]): 1.60 fold
Fold Change, Polr3e (kidney gene expression; [2]): 1.87 fold
Fold Change, Gm10804 (predicted gene 10804) (kidney gene expression; [3]): 1.65 fold
Fold Change, Rorc (RAR-related orphan receptor gamma) (kidney gene expression; [3]): 1.77 fold
Fold Change, Cml3 (camello-like 3) (liver gene expression; down expressed, p<0.05, N=7): 2.08 fold
Fold Change, Gm4952 (liver gene expression; down expressed, p<0.05, N=7): 2.15 fold
Fold Change, Gm15401 (liver gene expression; down expressed, p<0.05, N=7): 2.44 fold
Fold Change, Rgs16 (liver gene expression; down expressed, p<0.05, N=7): 2.86 fold
Fold Change, Serpinb1a (liver gene expression; down expressed, p<0.05, N=7): 2.70 fold
Fold Change, Gria3 (liver gene expression; upward expressed, p<0.05, N=7): 3.34 fold
Fold Change, Phlda3 (liver gene expression; upward expressed, p<0.05, N=7): 2.41 fold
Fold Change, Rdh11 (liver gene expression; upward expressed, p<0.05, N=7): 2.09 fold
Fold Change, Snord116 (liver gene expression; upward expressed, p<0.05, N=7): 2.15 fold
Fold Change, Sult1e1 (liver gene expression; upward expressed, p<0.05, N=7): 4.39 fold
Fold Change, Cdkn1a (cyclin-dependent kinase inhibitor 1A, P21) (liver gene expression; upward expressed, p<0.05, N=7, 1000 mg/kg): 3.7 fold and 3.70 fold
Nephrotoxicity (Wistar rats): nephrotoxicity was observed
Survival (Female BALB/c mice; TDF 0, 50, 500 or 1000 mg/kg po daily for 1, 28 or 91 days): All animals survived until their scheduled sacrifice
Clinical Observations: Gasping (incidence) (Female BALB/c mice; TDF 50 mg/kg po daily): 0
Clinical Observations: Hunched Posture (incidence) (Female BALB/c mice; TDF 50 mg/kg po daily): 0
Clinical Observations: Hypoactivity (incidence) (Female BALB/c mice; TDF 50 mg/kg po daily): 0
Clinical Observations: Ruffled Fur (incidence) (Female BALB/c mice; TDF 50 mg/kg po daily): 9 out of 35 and 9 of 35
Mortality (Female BALB/c mice; TDF 50 mg/kg po daily): 0
Clinical Chemistry, Day 29 and Day 92 (Female BALB/c mice; TDF 50 mg/kg po daily): ^↓(CHO, TRI)
Clinical Observations: Gasping (incidence) (Female BALB/c mice; TDF 500 mg/kg po daily): 0
Clinical Observations: Hunched Posture (incidence) (Female BALB/c mice; TDF 500 mg/kg po daily): 0
Clinical Observations: Hypoactivity (incidence) (Female BALB/c mice; TDF 500 mg/kg po daily): 0
Clinical Observations: Ruffled Fur (incidence) (Female BALB/c mice; TDF 500 mg/kg po daily): 9 out of 35 and 9 of 35
Mortality (Female BALB/c mice; TDF 500 mg/kg po daily): 0
Clinical Chemistry, Day 29 and Day 92 (Female BALB/c mice; TDF 500 mg/kg po daily): ^↓(CHO, TRI)
Clinical Observations: Gasping (incidence) (Female BALB/c mice; TDF 1000 mg/kg po daily): two mice and 2 of 35
Clinical Observations: Hunched Posture (incidence) (Female BALB/c mice; TDF 1000 mg/kg po daily): one mouse and 1 of 35
Clinical Observations: Hypoactivity (incidence) (Female BALB/c mice; TDF 1000 mg/kg po daily): two mice and 2 of 35
Clinical Observations: Ruffled Fur (incidence) (Female BALB/c mice; TDF 1000 mg/kg po daily): 31 out of 35 and 31 of 35
Histopathology: Liver (Days 29 and 92) (Female BALB/c mice; TDF 1000 mg/kg po daily): Minimal/Mild Cytomegaly
Mortality (Female BALB/c mice; TDF 1000 mg/kg po daily): 0
Body Weight (Female BALB/c mice; TDF 1000 mg/kg po daily, vs control): significantly lower mean body weights; also recorded: ^↓(Days 36 and 43)
Clinical Chemistry, Day 29 and Day 92 (Female BALB/c mice; TDF 1000 mg/kg po daily): ^↓(CHO, TRI)
Liver cytomegaly after 4-week recovery (Female BALB/c mice; TDF 1000 mg/kg, Day 119 necropsy): not present; also recorded: not observed
Decreases in cholesterol (CHO) and triglyceride (TRI) levels (Female BALB/c mice; TDF 1000 mg/kg, study Days 29 and 92): 30–48%
Liver cytomegaly, minimal or mild (incidence) (Female BALB/c mice; TDF 1000 mg/kg/day for 28 days, necropsy Day 29): 7 of 10
Liver cytomegaly, minimal or mild (incidence) (Female BALB/c mice; TDF 1000 mg/kg/day for 91 days, necropsy Day 92): 6 of 15
Histopathologic changes in the kidneys (Female BALB/c mice; any dose group): No histopathologic changes
Renal toxicity (rats): induced renal toxicity
